In ChEMBL document CHEMBL1147439, “Synthesis and SAR evaluation of 1,2,4-triazoles as A(2A) receptor antagonists” (Bioorg Med Chem Lett, 2004):

Key:
Adenosine receptor A2a [1] = target: T1, Adenosine receptor A2a (Homo sapiens, UniProt P29274); test: Binding affinity towards human recombinant adenosine A2A receptor by displacement of [3H]SCH-58261 radioligand.
Adenosine receptor A1 = target: T2, Adenosine receptor A1 (Homo sapiens, UniProt P30542); test: Binding affinity for human adenosine A1 receptor by displacement of [3H]DPCPX
T2 sequence (P30542 whole entry): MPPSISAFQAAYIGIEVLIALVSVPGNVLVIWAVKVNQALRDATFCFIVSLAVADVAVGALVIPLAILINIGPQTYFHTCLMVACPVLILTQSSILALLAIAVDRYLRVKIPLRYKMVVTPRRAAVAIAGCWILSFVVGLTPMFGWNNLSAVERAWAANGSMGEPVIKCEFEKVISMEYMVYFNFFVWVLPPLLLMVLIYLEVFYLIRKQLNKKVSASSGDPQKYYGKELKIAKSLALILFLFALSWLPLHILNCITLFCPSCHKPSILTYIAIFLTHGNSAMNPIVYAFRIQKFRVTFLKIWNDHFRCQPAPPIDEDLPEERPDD
Summary of the method: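 Membranes from cells expressing recombinant human A1 receptor, pre-mixed with adenosine deaminase and SPA beads. Labelled with [3H]DPCPX (0.6 nM final) against 10 concentrations of competitor or buffer. Buffer: Tris-HCl 50 mM pH 7.4, NaCl 120 mM, KCl 5 mM, CaCl2 2 mM, MgCl2 10 mM. Xanthine amine congener defined non-specific binding. Incubated 60 min at room temperature, centrifuged, scintillation counted. Duplicates, at least two experiments; Ki given as mean.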

[2] = pKa value was determined; format: physicochemical
Adenosine receptor A2a [3] = target: Adenosine receptor A2a (Rattus norvegicus, UniProt P30543); test: Binding affinity for rat adenosine A2A receptor by displacement of [3H]SCH-58261
Sequence of Adenosine receptor A2a (Rattus norvegicus, UniProt P30543) (P30543 whole entry): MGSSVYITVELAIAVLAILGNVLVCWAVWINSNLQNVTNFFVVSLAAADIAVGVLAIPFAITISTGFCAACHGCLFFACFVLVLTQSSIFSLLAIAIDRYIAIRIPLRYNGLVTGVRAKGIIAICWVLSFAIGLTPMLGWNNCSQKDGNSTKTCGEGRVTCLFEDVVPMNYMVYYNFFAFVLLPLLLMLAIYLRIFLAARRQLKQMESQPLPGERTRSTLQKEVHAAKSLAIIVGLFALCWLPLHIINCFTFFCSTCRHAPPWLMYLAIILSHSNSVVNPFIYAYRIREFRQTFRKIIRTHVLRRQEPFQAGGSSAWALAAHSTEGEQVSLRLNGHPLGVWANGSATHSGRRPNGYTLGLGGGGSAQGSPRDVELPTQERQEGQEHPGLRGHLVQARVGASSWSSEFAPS

[4] = Medium permeability in parallel artificial membrane permeation assay; high; format: functional
[5] = Medium permeability in parallel artificial membrane permeation assay; medium; format: functional
Adenosine receptor A2a [6] = target: T1, Adenosine receptor A2a; test: Binding affinity for human adenosine A2A receptor by displacement of [3H]SCH-58,261; inactive

T1 sequence (P29274 whole entry): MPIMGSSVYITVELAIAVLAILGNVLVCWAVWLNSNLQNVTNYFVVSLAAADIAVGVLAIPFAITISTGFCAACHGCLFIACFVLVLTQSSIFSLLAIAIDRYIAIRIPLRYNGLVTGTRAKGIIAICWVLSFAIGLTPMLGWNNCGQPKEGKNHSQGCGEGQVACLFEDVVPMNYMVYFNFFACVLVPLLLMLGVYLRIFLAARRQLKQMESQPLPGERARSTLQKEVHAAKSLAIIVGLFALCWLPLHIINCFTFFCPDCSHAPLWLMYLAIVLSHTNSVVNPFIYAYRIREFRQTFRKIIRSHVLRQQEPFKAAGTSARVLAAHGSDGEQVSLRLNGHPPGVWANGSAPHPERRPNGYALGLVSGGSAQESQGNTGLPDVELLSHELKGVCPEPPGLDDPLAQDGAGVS

Ki (Adenosine receptor A2a [1])	Structure (SMILES)	further results
4200 nM	COc1cc(/C=N/N=C(\S)Cc2ccccc2)c(O)c(OC)c1	
40 nM	COc1cccc(-c2n[nH]c(Cc3ccc(Cl)c(Cl)c3)n2)c1	Ki (Adenosine receptor A1): 1900 nM
2000 nM	S/C(Cc1ccccc1)=N\N=C\c1cnc2ccccc2c1	
20 nM	COc1ccc(O)c(/C=N/N=C(\S)Cc2ccccc2)c1	pKa [2]: 6.6
> 5200 nM	COc1cccc(-c2nnc(CN3CCCCC3)[nH]2)c1	
700 nM	Oc1ccccc1-c1n[nH]c(-c2ccccc2)n1	
> 5200 nM	COc1cccc(O)c1/C=N/N=C(\S)Cc1ccccc1	
80 nM	COc1cccc(-c2n[nH]c(Cc3cccc([N+](=O)[O-])c3)n2)c1	
	COc1ccc(O)c(/C=N/NC(=O)Cc2ccccc2)c1	pKa [2]: 2.9
4700 nM	COc1cccc(/C=N/N=C(\S)Cc2ccccc2)c1O	
100 nM	S/C(Cc1ccccc1)=N\N=C\c1ccccn1	
20 nM	COc1cccc(-c2n[nH]c(Cc3cccc(F)c3F)n2)c1	Ki (Adenosine receptor A1): 900 nM; Ki (Adenosine receptor A2a [3]): 40 nM; Activity [4]: 3.8 10e-6·s cm-1
1000 nM	c1cc(CN2CCCC2)cc(-c2n[nH]c(-c3ccc4c(c3)OCCO4)n2)c1	Ki (Adenosine receptor A1): 7600 nM
100 nM	COc1cccc(-c2n[nH]c(Cc3ccc4ccccc4c3)n2)c1	Ki (Adenosine receptor A1): 2500 nM; Ki (Adenosine receptor A2a [3]): 400 nM; Activity [5]: 0.3 10e-6·s cm-1
100 nM	COc1ccc(/C=N/N=C(\S)Cc2ccccc2)c(O)c1	
90 nM	COc1cccc(-c2nnc(Cc3ccc(Cl)c(Cl)c3)[nH]2)c1OC	
> 5200 nM	Clc1ccc(Cc2nnc(C3CCCNC3)[nH]2)cc1Cl (configuration not stated)	
	Cc1ccc(O)c(C2=NN(C(=S)Cc3ccccc3)CC2)c1	Ki (Adenosine receptor A2a [6]): > 5200 nM
> 5200 nM	S/C(Cc1ccccc1)=N\N=C\c1ccccc1	
70 nM	COc1cccc(-c2nnc(Cc3ccc(F)c(F)c3)[nH]2)c1	
700 nM	COc1cccc(-c2n[nH]c(CC3CCCCC3)n2)c1	
1200 nM	S/C(Cc1ccccc1)=N\N=C\c1ccc2ccccc2n1	
	COc1ccc(O)c(/C=N/NS(=O)(=O)Cc2ccccc2)c1	pKa [2]: 6.5
100 nM	Clc1ccc(Cc2n[nH]c(-c3ccc4c(c3)OCO4)n2)cc1Cl	
20 nM	COc1cccc(-c2n[nH]c(Cc3ccccc3Br)n2)c1	
1400 nM	Oc1ccc(OC(F)(F)F)cc1/C=N/N=C(\S)Cc1ccccc1	
1000 nM	COc1cccc(-c2n[nH]c(CCc3ccc(Cl)c(Cl)c3)n2)c1	Ki (Adenosine receptor A1): 1800 nM
400 nM	Cn1nc(-c2ccc(N=[N+]=[N-])cc2)nc1-c1cccc(CN2CC=CC2)c1	Ki (Adenosine receptor A1): 7300 nM
700 nM	COc1cccc(-c2nnc(-c3ccc(Cl)c(Cl)c3)[nH]2)c1	Ki (Adenosine receptor A1): 6100 nM
60 nM	Clc1ccc(Cc2nnc(-c3cnccn3)[nH]2)cc1Cl	

Structure (SMILES)	Ki (Adenosine receptor A2a [1])	further results
S/C(Cc1ccccc1)=N\N=C\c1cccnc1	5 nM	
O=[N+]([O-])c1ccc(O)c(/C=N/N=C(\S)Cc2ccccc2)c1	10 nM	
COc1cccc(-c2nc(Cc3ccc(C)c(C)c3)n[nH]2)c1	20 nM	Ki (Adenosine receptor A1): 1700 nM; Ki (Adenosine receptor A2a [3]): 90 nM; Activity [4]: 0.9 10e-6·s cm-1
COc1cccc(-c2n[nH]c(Cc3cccc(Br)c3)n2)c1	10 nM	Ki (Adenosine receptor A1): 100 nM; Ki (Adenosine receptor A2a [3]): 40 nM; Activity [4]: 1.9 10e-6·s cm-1
